Results from ChEMBL document CHEMBL5104202, “Structure-Uptake Relationship Studies of Oxazolidinones in Gram-Negative ESKAPE Pathogens” (J Med Chem, 2022).
Values after ≈ are worked out from the molar mass of the structure shown.

Experiments:
[1] = tested on: Pseudomonas aeruginosa; experiment: Antibacterial activity against multidrug resistant Pseudomonas aeruginosa BAA 2109 assessed as inhibition of bacterial growth incubated for 24 hrs in MHI medium by twofold serial dilution method; format: functional
[2] = tested on: Klebsiella aerogenes; experiment: Antibacterial activity against multidrug resistant Klebsiella aerogenes ATCC13048 assessed as inhibition of bacterial growth incubated for 24 hrs in M9-MOPS medium by twofold serial dilution method; format: functional
[3] = tested on: Escherichia coli; experiment: Antibacterial activity against Escherichia coli SQ110 incubated for 24 hrs by twofold serial dilution method; format: functional
Summary of the method: (§1)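 MICs by twofold serial dilution in 96-well plates from 10 mM DMSO stocks. Cultures grown in the indicated media; for E. coli, A. baumannii and P. aeruginosa, inducers were 0.1% arabinose, 1% arabinose and 0.1 mM IPTG respectively.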

[4] = tested on: Pseudomonas aeruginosa; experiment: Antibacterial activity against recombinant OM pore producing Pseudomonas aeruginosa assessed as inhibition of bacterial growth; format: functional, organism-based
[5] = tested on: Pseudomonas aeruginosa; experiment: Antibacterial activity against multidrug resistant Pseudomonas aeruginosa BAA 2108 assessed as inhibition of bacterial growth incubated for 24 hrs in M9-MOPS medium by twofold serial dilution method; format: functional
[6] = tested on: Escherichia coli; experiment: Antibacterial activity against efflux pump lacking/recombinant OM pore producing Escherichia coli assessed as inhibition of bacterial growth; format: functional, organism-based
[7] = tested on: Acinetobacter baumannii; experiment: Antibacterial activity against wild type Acinetobacter baumannii assessed as inhibition of bacterial growth; format: functional, organism-based
[8] = tested on: Acinetobacter baumannii; experiment: Antibacterial activity against recombinant OM pore producing Acinetobacter baumannii assessed as inhibition of bacterial growth; format: functional, organism-based
[9] = tested on: Escherichia coli; experiment: Antibacterial activity against wild type Escherichia coli assessed as inhibition of bacterial growth; format: functional, organism-based
[10] = tested on: Klebsiella pneumoniae; experiment: Antibacterial activity against multidrug resistant Klebsiella pneumoniae ATCC13883 assessed as inhibition of bacterial growth incubated for 24 hrs in M9-MOPS medium by twofold serial dilution method; format: functional
[11] = tested on: Escherichia coli; experiment: Antibacterial activity against efflux pump lacking/recombinant OM pore producing Escherichia coli incubated for 24 hrs by twofold serial dilution method; format: functional
Summary of the method: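 E. coli efflux-knockout/hyperporinated strain grown in M9 medium with 50 mM MOPS (pH 7.2) and 0.2% xylose. OM pore induced with 0.1% arabinose. Compounds come from 10 mM DMSO stocks and are twofold serially diluted in 96-well plates.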

[12] = tested on: Escherichia coli; experiment: Antibacterial activity against Escherichia coli SQ110 DTC G2032A incubated for 24 hrs by twofold serial dilution method; format: functional
Summary of the method: (§2)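 E. coli SQDTC (TolC-deficient, single rRNA operon) carrying LZD-resistant 23S rRNA substitutions. Compounds come from 10 mM DMSO stocks and are twofold serially diluted in 96-well plates.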

[13] = tested on: Pseudomonas aeruginosa; experiment: Selectivity ratio of IC50 for OM pore producing Pseudomonas aeruginosa to IC50 for efflux pump lacking/OM pore producing Pseudomonas aeruginosa; format: functional
Summary of the method: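 Efflux impact ratio (P/PE) is the M9-MOPS growth IC50 in the pore-producing strain divided by that in the efflux-lacking/pore-producing strain.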

[14] = tested on: Acinetobacter baumannii; experiment: Antibacterial activity against multidrug resistant Acinetobacter baumannii Ab5075 assessed as inhibition of bacterial growth incubated for 24 hrs in MHI medium by twofold serial dilution method; format: functional
[15] = tested on: Pseudomonas aeruginosa; experiment: Antibacterial activity against multidrug resistant Pseudomonas aeruginosa BAA 2109 assessed as inhibition of bacterial growth incubated for 24 hrs in […] medium by twofold serial dilution method; format: functional
[16] = tested on: Acinetobacter baumannii; experiment: Antibacterial activity against multidrug resistant Acinetobacter baumannii Ab5075 assessed as inhibition of bacterial growth incubated for 24 hrs in M9-MOPS medium by twofold serial dilution method; format: functional
[17] = tested on: Acinetobacter baumannii; experiment: Antibacterial activity against efflux pump lacking Acinetobacter baumannii assessed as inhibition of bacterial growth; format: functional, organism-based
[18] = tested on: Pseudomonas aeruginosa; experiment: Selectivity ratio of IC50 for efflux pump lacking Pseudomonas aeruginosa to IC50 for efflux pump lacking/OM pore producing Pseudomonas aeruginosa; format: functional
Summary of the method: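 OM impact ratio (E/PE) is the M9-MOPS growth IC50 in the efflux-lacking strain divided by that in the efflux-lacking/pore-producing strain.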

[19] = tested on: Pseudomonas aeruginosa; experiment: Antibacterial activity against multidrug resistant Pseudomonas aeruginosa BAA 2108 assessed as inhibition of bacterial growth incubated for 24 hrs in MHI medium by twofold serial dilution method; format: functional
[20] = tested on: Pseudomonas aeruginosa; experiment: Antibacterial activity against efflux pump lacking/recombinant OM pore producing Pseudomonas aeruginosa assessed as inhibition of bacterial growth; format: functional, organism-based
[21] = tested on: Pseudomonas aeruginosa; experiment: Antibacterial activity against wild type Pseudomonas aeruginosa assessed as inhibition of bacterial growth; format: functional, organism-based
[22] = tested on: Escherichia coli; experiment: Antibacterial activity against Escherichia coli SQ110 DTC C2610A incubated for 24 hrs by twofold serial dilution method; format: functional; summary of the method: as §2
[23] = tested on: Staphylococcus aureus; experiment: Antibacterial activity against Staphylococcus aureus ATCC 25923 incubated for 24 hrs by twofold serial dilution method; format: functional; summary of the method: as §1
[24] = tested on: Acinetobacter baumannii; experiment: Antibacterial activity against multidrug resistant Acinetobacter baumannii AYE assessed as inhibition of bacterial growth incubated for 24 hrs in MHI medium by twofold serial dilution method; format: functional
[25] = tested on: Acinetobacter baumannii; experiment: Antibacterial activity against efflux pump lacking/recombinant OM pore producing Acinetobacter baumannii assessed as inhibition of bacterial growth; format: functional, organism-based
[26] = tested on: Escherichia coli; experiment: Antibacterial activity against Escherichia coli SQ110 DTC incubated for 24 hrs by twofold serial dilution method; format: functional; summary of the method: as §1
[27] = tested on: Acinetobacter baumannii; experiment: Antibacterial activity against multidrug resistant Acinetobacter baumannii AYE assessed as inhibition of bacterial growth incubated for 24 hrs in M9-MOPS medium by twofold serial dilution method; format: functional
[28] = tested on: Klebsiella pneumoniae; experiment: Antibacterial activity against multidrug resistant Klebsiella pneumoniae ATCC43816 assessed as inhibition of bacterial growth incubated for 24 hrs in MHI medium by twofold serial dilution method; format: functional
[29] = tested on: Pseudomonas aeruginosa; experiment: Antibacterial activity against efflux pump lacking/recombinant OM pore producing Pseudomonas aeruginosa incubated for 24 hrs by twofold serial dilution method; format: functional; summary of the method: as §1
[30] = tested on: Klebsiella pneumoniae; experiment: Antibacterial activity against multidrug resistant Klebsiella pneumoniae ATCC43816 assessed as inhibition of bacterial growth incubated for 24 hrs in M9-MOPS medium by twofold serial dilution method; format: functional
[31] = tested on: Pseudomonas aeruginosa; experiment: Antibacterial activity against efflux pump lacking Pseudomonas aeruginosa assessed as inhibition of bacterial growth; format: functional, organism-based
[32] = tested on: Klebsiella pneumoniae; experiment: Antibacterial activity against multidrug resistant Klebsiella pneumoniae ATCC43816 assessed as inhibition of bacterial growth incubated for 24 hrs in MHI medium by twofold serial dilution method; settings: ATCC43816, 24 h
[33] = tested on: Escherichia coli; experiment: Antibacterial activity against recombinant OM pore producing Escherichia coli assessed as inhibition of bacterial growth; format: functional, organism-based
[34] = tested on: Klebsiella pneumoniae; experiment: Antibacterial activity against multidrug resistant Klebsiella pneumoniae ATCC13883 assessed as inhibition of bacterial growth incubated for 24 hrs in MHI medium by twofold serial dilution method; format: functional
[35] = tested on: Acinetobacter baumannii; experiment: Antibacterial activity against efflux pump lacking/recombinant OM pore producing Acinetobacter baumannii incubated for 24 hrs by twofold serial dilution method; format: functional; summary of the method: as §1
[36] = tested on: Escherichia coli; experiment: Antibacterial activity against efflux pump lacking Escherichia coli assessed as inhibition of bacterial growth; format: functional, organism-based

**Q.** Which MIC [1] does the source give for `CC(=O)NC[C@H]1CN(c2ccc(N3CCOCC3)c(F)c2)C(=O)O1` [LINEZOLID] here?
**A.** The MIC was greater than 200 µM.

**Q.** What about the MIC [2] of the same compound?
**A.** The MIC was greater than 200 µM.

**Q.** What about the MIC [3] of the same compound?
**A.** Its MIC is greater than 100 µM.

**Q.** And the IC50 [4]?
**A.** The IC50 was 19.8 µM.

**Q.** What about the MIC [5] of the same compound?
**A.** The MIC was greater than 200 µM.

**Q.** And the IC50 [6]?
**A.** Its IC50 is 9.3 µM.

**Q.** And the IC50 [7]?
**A.** The IC50 was 33.4 µM.

**Q.** And the IC50 [8]?
**A.** The IC50 was 9.2 µM.

**Q.** What about the IC50 [9] of the same compound?
**A.** The IC50 was greater than 100 µM.

**Q.** What about the MIC [10] of the same compound?
**A.** Its MIC is no less than 200 µM.

**Q.** What about the MIC [11] of the same compound?
**A.** The MIC was 25 µM.

**Q.** And the MIC [12]?
**A.** Its MIC is greater than 100 µM.

**Q.** What about the Ratio IC50 [13] of the same compound?
**A.** The Ratio IC50 was 12.

**Q.** And the MIC [14]?
**A.** The MIC was greater than 200 µM.

**Q.** And the MIC [15]?
**A.** Its MIC is greater than 200 µM.

**Q.** And the MIC [16]?
**A.** Its MIC is no less than 200 µM.

**Q.** What about the IC50 [17] of the same compound?
**A.** The IC50 was 4.9 µM.

**Q.** What about the Ratio IC50 [18] of the same compound?
**A.** Its Ratio IC50 is 15.

**Q.** What about the MIC [19] of the same compound?
**A.** Its MIC is greater than 200 µM.

**Q.** What about the IC50 [20] of the same compound?
**A.** The IC50 was 1.7 µM.

**Q.** And the IC50 [21]?
**A.** Its IC50 is greater than 100 µM.

**Q.** What about the MIC [22] of the same compound?
**A.** The MIC was 50 µM (≈ 16.9 µg/mL).

**Q.** And the MIC [23]?
**A.** The MIC was 6.25 µM (≈ 2.11 µg/mL).

**Q.** What about the MIC [24] of the same compound?
**A.** The MIC was greater than 200 µM.

**Q.** What about the IC50 [25] of the same compound?
**A.** The IC50 was 4 µM.

**Q.** And the MIC [26]?
**A.** The MIC was 25 µM (≈ 8.43 µg/mL).

**Q.** And the MIC [27]?
**A.** Its MIC is 200 µM (≈ 67.5 µg/mL).

**Q.** What about the MIC [28] of the same compound?
**A.** The MIC was greater than 200 µM.

**Q.** What about the MIC [29] of the same compound?
**A.** The MIC was 12.5 µM.

**Q.** And the MIC [30]?
**A.** The MIC was greater than 200 µM.

**Q.** What about the IC50 [31] of the same compound?
**A.** Its IC50 is 24.7 µM.

**Q.** What about the MIC [32] of the same compound?
**A.** The MIC was greater than 200 µM.

**Q.** What about the IC50 [33] of the same compound?
**A.** Its IC50 is 18 µM.

**Q.** What about the MIC [34] of the same compound?
**A.** Its MIC is greater than 200 µM.

**Q.** And the MIC [35]?
**A.** The MIC was 25 µM.

**Q.** What about the IC50 [36] of the same compound?
**A.** The IC50 was 8.7 µM.
